These results are taken from ChEMBL document CHEMBL1144871, “Synthesis of substituted 6-anilinouracils and their inhibition of DNA polymerase IIIC and Gram-positive bacterial growth” (J Med Chem, 2003).

The subject of assay [1] is Staphylococcus aureus. Description: Antibacterial activity against Staphylococcus aureus(smith) was determined. In kind it is functional.
For assay [2], the system named is Enterococcus faecalis. Description: Antibacterial activity against Enterococcus faecalis was determined. Format: functional. The method, boiled down:
(§1)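 MIC by broth microdilution. Log-phase cultures in Luria broth, seeded at (3-7) × 10⁵ CFU/mL stocks. Compound from DMSO stock, 2-fold serial dilutions giving five concentrations from 20 to 1.25 µg/mL, final 1% DMSO, with untreated and DMSO controls. Duplicate assays, 37 °C for 16 to 24 h, growth read as OD 600 nm. MIC is the averaged lowest concentration preventing growth.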

Assay [3] concerns the target DNA polymerase III PolC-type (Bacillus subtilis (strain 168), UniProt P13267). Put plainly: Inhibitory activity against DNA polymerase IIIC from Bacillus subtilis was determined. The method, boiled down: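 Homogeneous recombinant B. subtilis pol IIIC, 0.025-0.06 units, added to buffered Mg²⁺/DTT/glycerol mix with dATP, dCTP, dTTP, [³H]dTTP and activated calf thymus DNA, no dGTP ("truncated" assay). Compound serial dilutions in DMSO added before enzyme. 10 min at 30 °C, TCA-pyrophosphate stop, acid-precipitated DNA filtered and scintillation counted. Apparent Ki read directly; duplicates.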

The test system of assay [4] is Enterococcus faecium. Put plainly: Antibacterial activity against Enterococcus faecium was determined. In kind it is functional, enterococcus fecium. The method, boiled down: (§2)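 Broth microdilution MIC. Log-phase cultures grown in Luria broth; wells seeded from stocks at (3-7) × 10⁵ CFU/mL. DMSO stocks diluted 2-fold to five concentrations, 20 to 1.25 µg/mL, plus untreated control; 1% DMSO final in all wells. Duplicate assays, 37 °C for 16 to 24 h, growth read as OD600. MIC taken as lowest concentration preventing growth, averaged.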

In assay [5] the test system is Bacillus subtilis. Put plainly: Antibacterial activity against Bacillus subtilis was determined. Format: functional.
Assay [6] deals with Enterococcus faecalis. Description: Antibacterial activity against vancomycin-resistant strain of Enterococcus faecalis(VRE) was determined. In kind it is functional. The method, boiled down:
as §1

Assay [7] deals with Escherichia coli. Description: Antibacterial activity against Escherichia coli was determined. In kind it is functional. The method, boiled down: as §2
For assay [8], the system named is Staphylococcus aureus. Description: Antibacterial activity against Staphylococcus aureus was determined. In kind it is functional.
Assay [9] relates to Staphylococcus aureus. Description: Antibacterial activity against methicillin-resistant strain of Staphylococcus aureus(MRSA B42876) was determined. Format: functional. Summed up:
as §1

In general, MIC refers to the lowest concentration that inhibits growth of the organism. The Ki is a measure of affinity in units of concentration, obtained from inhibition or displacement. High values mean weaker binding, low ones tighter binding.

Converted amounts (≈) assume the structure as drawn.

DNA polymerase III PolC-type, sequence (P13267 whole entry, the tested form may be a part): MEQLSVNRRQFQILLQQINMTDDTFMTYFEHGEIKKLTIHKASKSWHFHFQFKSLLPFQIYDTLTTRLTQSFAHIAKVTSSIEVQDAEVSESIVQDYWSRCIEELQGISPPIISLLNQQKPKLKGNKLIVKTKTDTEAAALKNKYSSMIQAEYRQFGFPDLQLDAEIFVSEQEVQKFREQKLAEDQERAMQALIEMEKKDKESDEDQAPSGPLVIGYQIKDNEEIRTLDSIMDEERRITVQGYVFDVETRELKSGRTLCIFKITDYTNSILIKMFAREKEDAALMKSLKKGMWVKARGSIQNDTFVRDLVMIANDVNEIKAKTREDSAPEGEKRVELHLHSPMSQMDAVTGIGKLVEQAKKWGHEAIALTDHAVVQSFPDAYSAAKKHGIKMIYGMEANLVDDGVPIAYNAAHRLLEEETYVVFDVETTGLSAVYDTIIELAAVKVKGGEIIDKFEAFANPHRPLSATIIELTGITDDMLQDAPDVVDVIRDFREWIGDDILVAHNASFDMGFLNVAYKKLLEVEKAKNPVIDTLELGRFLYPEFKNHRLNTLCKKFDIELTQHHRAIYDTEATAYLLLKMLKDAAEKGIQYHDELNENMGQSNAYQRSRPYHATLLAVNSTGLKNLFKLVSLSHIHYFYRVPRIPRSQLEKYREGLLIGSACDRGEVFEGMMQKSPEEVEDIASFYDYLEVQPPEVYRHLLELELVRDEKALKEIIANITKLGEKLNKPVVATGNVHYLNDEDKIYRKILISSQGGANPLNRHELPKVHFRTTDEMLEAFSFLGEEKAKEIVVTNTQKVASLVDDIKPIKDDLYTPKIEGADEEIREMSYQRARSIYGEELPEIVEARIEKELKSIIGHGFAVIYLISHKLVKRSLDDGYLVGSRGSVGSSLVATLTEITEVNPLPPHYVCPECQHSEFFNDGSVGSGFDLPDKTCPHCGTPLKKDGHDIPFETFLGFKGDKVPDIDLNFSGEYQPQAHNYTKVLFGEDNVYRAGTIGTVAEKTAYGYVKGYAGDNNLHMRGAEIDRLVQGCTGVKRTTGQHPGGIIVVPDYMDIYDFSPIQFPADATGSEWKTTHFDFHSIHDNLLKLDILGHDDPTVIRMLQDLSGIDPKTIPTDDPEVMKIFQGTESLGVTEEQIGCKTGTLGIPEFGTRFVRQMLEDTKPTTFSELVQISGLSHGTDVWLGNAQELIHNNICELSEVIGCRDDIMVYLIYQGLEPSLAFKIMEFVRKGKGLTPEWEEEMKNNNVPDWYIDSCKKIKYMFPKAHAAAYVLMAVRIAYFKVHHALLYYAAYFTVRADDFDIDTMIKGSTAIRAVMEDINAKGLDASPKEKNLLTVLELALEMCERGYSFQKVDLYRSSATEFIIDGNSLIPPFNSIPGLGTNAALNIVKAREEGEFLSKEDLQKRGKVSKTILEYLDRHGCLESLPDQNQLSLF

Take `COCCCCn1c(=O)cc(Nc2ccc(C)c(I)c2)[nH]c1=O`: the MIC in assay [1] is 5 µg/mL (≈ 11.6 µM); in assay [2], 10 µg/mL (≈ 23.3 µM); in [4], 10 µg/mL (≈ 23.3 µM); in assay [5] it was 5 µg/mL (≈ 11.6 µM); in assay [6] it was 5 µg/mL (≈ 11.6 µM); in assay [7], above 20 µg/mL. The minimal inhibitory concentration (MIC) in [8] turned out to be 10 µg/mL (≈ 23.3 µM); in assay [9], 5 µg/mL (≈ 11.6 µM). In assay [3], this molecule displayed a Ki of 310 nM.
As for `C=C(C)c1cc(Nc2cc(=O)n(CCCCOC)c(=O)[nH]2)ccc1C`, the MIC was 10 µg/mL (≈ 29.1 µM) in assay [1]; 20 µg/mL (≈ 58.2 µM) in assay [2]; 20 µg/mL (≈ 58.2 µM) in [4]; 2.5 µg/mL (≈ 7.28 µM) in assay [5]; 20 µg/mL (≈ 58.2 µM) in assay [6]; above 20 µg/mL in assay [7]. The minimal inhibitory concentration (MIC) in assay [8] is 20 µg/mL (≈ 58.2 µM); in [9], above 20 µg/mL. Further, in assay [3], the Ki amounted to 565 nM.
For the molecule `CCc1cc(Nc2cc(=O)n(CCCCN3CCN(Cc4ccccc4)CC3)c(=O)[nH]2)ccc1C`, the minimum inhibitory concentration (MIC) in [1] is 10 µg/mL (≈ 21 µM); in assay [2], 10 µg/mL (≈ 21 µM); in assay [4], 10 µg/mL (≈ 21 µM); in assay [5] it was 20 µg/mL (≈ 42 µM); in [6] it was 5 µg/mL (≈ 10.5 µM); in assay [7] it was above 20 µg/mL. Besides, the minimal inhibitory concentration (MIC) in assay [8] was 20 µg/mL (≈ 42 µM); in assay [9], 10 µg/mL (≈ 21 µM). For the same molecule, the Ki in [3] was found to be 22 nM.
Turning to `CCc1cc(Nc2cc(=O)n(CCCCN=[N+]=[N-])c(=O)[nH]2)ccc1C`, the MIC in [1] was 2.5 µg/mL (≈ 7.3 µM); in [2], 5 µg/mL (≈ 14.6 µM); in [4], below 1.25 µg/mL; in assay [5], below 1.25 µg/mL; in assay [6], 2.5 µg/mL (≈ 7.3 µM); in [7], above 20 µg/mL. The results for the MIC in assay [8] and in assay [9] were 2.5 µg/mL (≈ 7.3 µM) and above 20 µg/mL, respectively. The same molecule registered an inhibition constant Ki in [3] of 120 nM.
As for `Cc1ccc(Nc2cc(=O)n(CCCCO)c(=O)[nH]2)cc1I`, the minimum inhibitory concentration (MIC) in [1] was 5 µg/mL (≈ 12 µM); in assay [2], 5 µg/mL (≈ 12 µM); in [4] it was 5 µg/mL (≈ 12 µM); in [5] it was 5 µg/mL (≈ 12 µM); in [6] it was 2.5 µg/mL (≈ 6.02 µM); in assay [7], above 20 µg/mL. Also, the figures for the MIC in assay [8] and in assay [9] were 10 µg/mL (≈ 24.1 µM) and 5 µg/mL (≈ 12 µM), respectively. In assay [3], this molecule registered a Ki of 67 nM.
Regarding `COCCCCn1c(=O)cc(Nc2ccc(C)c(C)c2)[nH]c1=O`, the minimum inhibitory concentration (MIC) in assay [1] is 10 µg/mL (≈ 31.5 µM); in [2], 10 µg/mL (≈ 31.5 µM); in [4], 20 µg/mL (≈ 63 µM); in assay [5], 2.5 µg/mL (≈ 7.88 µM); in assay [6] it was 10 µg/mL (≈ 31.5 µM); in assay [7], above 20 µg/mL. The results for the minimum inhibitory concentration (MIC) in assay [8] and in assay [9] were 20 µg/mL (≈ 63 µM) and 10 µg/mL (≈ 31.5 µM), respectively. For the same molecule, in assay [3], the inhibition constant Ki was found to be 550 nM.
`CCc1cc(Nc2cc(=O)n(CCCCN3CCC(O)(c4ccccc4)CC3)c(=O)[nH]2)ccc1C`: the MIC in [1] is 20 µg/mL (≈ 42 µM); in assay [2] it was 20 µg/mL (≈ 42 µM); in [4] it was 10 µg/mL (≈ 21 µM); in [5] it was 20 µg/mL (≈ 42 µM); in [6], 10 µg/mL (≈ 21 µM); in assay [7], above 20 µg/mL. Moreover, the MIC in assay [8] and in assay [9] was 20 µg/mL (≈ 42 µM) each time. For the same molecule, affinity in [3] was put at a Ki of 67 nM.
On to `CCc1cc(Nc2cc(=O)n(CCCCN3CCCCC3)c(=O)[nH]2)ccc1C`, for which the minimal inhibitory concentration (MIC) is 40 µg/mL (≈ 104 µM) in assay [1]; 20 µg/mL (≈ 52 µM) in [2]; 20 µg/mL (≈ 52 µM) in assay [4]; 10 µg/mL (≈ 26 µM) in assay [5]; 10 µg/mL (≈ 26 µM) in assay [6]; above 20 µg/mL in assay [7]. For the same molecule, the minimum inhibitory concentration (MIC) in [8] turned out to be 20 µg/mL (≈ 52 µM); in assay [9], 40 µg/mL (≈ 104 µM). This molecule had a Ki in assay [3] of 28 nM.
